The source made the active and inactive calls. The rule behind the calls is not given here.
What was measured:
Type in all cases: cell-based
[1] = molecular target: Transient receptor potential cation channel subfamily V member 1 (Rattus norvegicus) (UniProt O35433); test: Agonist activity at rat TRPV1 channel expressed in HEK293 cells assessed as induction of inward current at 10 uM and -60 mV holding potential by whole-cell patch-clamp method
Summary of the method: (§1)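 Rat TRPV1 cDNA and an EGFP reporter were cotransfected into HEK293 cells, with recording 1 day later. Whole-cell voltage clamp was run at room temperature (~25 °C) in standard bath (2 mM CaCl2, pH 7.4) with a KCl/MgATP/EGTA pipette solution. Steps from −100 to +100 mV (100 ms) gave I–V curves. Agonist was applied until desensitization, and peak current was scored. EC50 came from a sigmoidal fit.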

[2] = molecular target: Transient receptor potential cation channel subfamily V member 1 (Rattus norvegicus) (UniProt O35433); test: Agonist activity at rat TRPV1 channel expressed in HEK293 cells assessed as outward rectifying current at 10 uM and -60 mV holding potential by whole-cell patch-clamp method; summary of the method: as §1
[3] = molecular target: Transient receptor potential cation channel subfamily V member 1 (Rattus norvegicus) (UniProt O35433); test: Agonist activity at rat TRPV1 channel expressed in HEK293 cells assessed as reversal potential at 10 uM and -60 mV holding potential by whole-cell patch-clamp method; summary of the method: as §1
[4] = molecular target: Transient receptor potential cation channel subfamily V member 1 (Rattus norvegicus) (UniProt O35433); test: Agonist activity at rat TRPV1 channel expressed in HEK293 cells assessed as induction of maximum channel current at 10 uM at -60 mV holding potential by whole-cell patch-clamp method; summary of the method: as §1
[5] = molecular target: Transient receptor potential cation channel subfamily V member 1 (Rattus norvegicus) (UniProt O35433); test: Desensitization of rat TRPV1 expressed in HEK293 cells at 10 uM for 30 sec at -60 mV holding potential in presence of extracellular calcium by whole-cell patch clamp method; summary of the method: as §1
[6] = molecular target: Transient receptor potential cation channel subfamily V member 1 (Rattus norvegicus) (UniProt O35433); test: Partial antagonist activity at rat TRPV1 expressed in HEK293 cells assessed as effect on capsaicin-induced inward current at 0.1 uM by whole-cell patch clamp method (reference value: -[…] +/- […] pA/pF)
[7] = molecular target: Transient receptor potential cation channel subfamily V member 1 (Rattus norvegicus) (UniProt O35433); test: Partial antagonist activity at rat TRPV1 expressed in HEK293 cells assessed as effect on capsaicin-induced inward current at 0.1 uM by whole-cell patch clamp method (reference value: -480.7 +/- 96.9 pA/pF)
Summary of the method: (§2)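 HEK293 cells transiently expressing rat TRPV1 (EGFP cotransfected) were patched in whole-cell mode 1 day post-transfection. Cells were held at −60 mV in Ca2+-containing standard bath (pH 7.4) at ~25 °C. Capsaicin-evoked peak current amplitude was quantified. Sigmoidal curve fitting gave EC50 or IC50 values.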

[8] = molecular target: Transient receptor potential cation channel subfamily V member 1 (Rattus norvegicus) (UniProt O35433); test: Partial antagonist activity at rat TRPV1 expressed in HEK293 cells assessed as effect on capsaicin-induced inward current at 0.1 uM by whole-cell patch clamp method (reference value: -431 +/- 43.1 pA/pF); summary of the method: as §2
[9] = molecular target: Transient receptor potential cation channel subfamily V member 1 (Rattus norvegicus) (UniProt O35433); test: Partial antagonist activity at rat TRPV1 expressed in HEK293 cells assessed as effect on capsaicin-induced inward current at 0.1 uM by whole-cell patch clamp method (reference value: -327.4 +/- 52.3 pA/pF); summary of the method: as §2
[10] = molecular target: Transient receptor potential cation channel subfamily V member 1 (Rattus norvegicus) (UniProt O35433); test: Partial antagonist activity at rat TRPV1 expressed in HEK293 cells assessed as effect on capsaicin-induced inward current at 0.1 uM by whole-cell patch clamp method (reference value: -151.2 +/- 33 pA/pF); summary of the method: as §2
[11] = molecular target: Transient receptor potential cation channel subfamily V member 1 (Rattus norvegicus) (UniProt O35433); test: Partial antagonist activity at rat TRPV1 expressed in HEK293 cells assessed as effect on capsaicin-induced inward current at 0.1 uM by whole-cell patch clamp method (reference value: -7 +/- 2.6 pA/pF); summary of the method: as §2
[12] = molecular target: Transient receptor potential cation channel subfamily V member 1 (Rattus norvegicus) (UniProt O35433); test: Partial antagonist activity at rat TRPV1 expressed in HEK293 cells assessed as effect on capsaicin-induced inward current at 0.6 uM by whole-cell patch clamp method (reference value: -[…] +/- […] pA/pF)
[13] = molecular target: Transient receptor potential cation channel subfamily V member 1 (Rattus norvegicus) (UniProt O35433); test: Partial antagonist activity at rat TRPV1 expressed in HEK293 cells assessed as effect on capsaicin-induced inward current at 0.6 uM by whole-cell patch clamp method (reference value: -480.7 +/- 96.9 pA/pF); summary of the method: as §2
[14] = molecular target: Transient receptor potential cation channel subfamily V member 1 (Rattus norvegicus) (UniProt O35433); test: Partial antagonist activity at rat TRPV1 expressed in HEK293 cells assessed as effect on capsaicin-induced inward current at 0.6 uM by whole-cell patch clamp method (reference value: -431 +/- 43.1 pA/pF); summary of the method: as §2
[15] = molecular target: Transient receptor potential cation channel subfamily V member 1 (Rattus norvegicus) (UniProt O35433); test: Partial antagonist activity at rat TRPV1 expressed in HEK293 cells assessed as effect on capsaicin-induced inward current at 0.6 uM by whole-cell patch clamp method (reference value: -327.4 +/- 52.3 pA/pF); summary of the method: as §2
[16] = molecular target: Transient receptor potential cation channel subfamily V member 1 (Rattus norvegicus) (UniProt O35433); test: Partial antagonist activity at rat TRPV1 expressed in HEK293 cells assessed as effect on capsaicin-induced inward current at 0.6 uM by whole-cell patch clamp method (reference value: -151.2 +/- 33 pA/pF); summary of the method: as §2
[17] = molecular target: Transient receptor potential cation channel subfamily V member 1 (Rattus norvegicus) (UniProt O35433); test: Partial antagonist activity at rat TRPV1 expressed in HEK293 cells assessed as effect on capsaicin-induced inward current at 0.6 uM by whole-cell patch clamp method (reference value: -7 +/- 2.6 pA/pF); summary of the method: as §2
[18] = molecular target: Transient receptor potential cation channel subfamily V member 1 (Rattus norvegicus) (UniProt O35433); test: Partial antagonist activity at rat TRPV1 expressed in HEK293 cells assessed as effect on capsaicin-induced inward current at 1 uM by whole-cell patch clamp method; summary of the method: as §2
[19] = molecular target: Transient receptor potential cation channel subfamily V member 1 (Rattus norvegicus) (UniProt O35433); test: Partial antagonist activity at rat TRPV1 expressed in HEK293 cells assessed as effect on capsaicin-induced inward current at 1 uM by whole-cell patch clamp method (reference value: -[…] +/- […] pA/pF)
[20] = molecular target: Transient receptor potential cation channel subfamily V member 1 (Rattus norvegicus) (UniProt O35433); test: Partial antagonist activity at rat TRPV1 expressed in HEK293 cells assessed as effect on capsaicin-induced inward current at 1 uM by whole-cell patch clamp method (reference value: -480.7 +/- 96.9 pA/pF); summary of the method: as §2

Transient receptor potential cation channel subfamily V member 1 (Rattus norvegicus), sequence (O35433 whole entry): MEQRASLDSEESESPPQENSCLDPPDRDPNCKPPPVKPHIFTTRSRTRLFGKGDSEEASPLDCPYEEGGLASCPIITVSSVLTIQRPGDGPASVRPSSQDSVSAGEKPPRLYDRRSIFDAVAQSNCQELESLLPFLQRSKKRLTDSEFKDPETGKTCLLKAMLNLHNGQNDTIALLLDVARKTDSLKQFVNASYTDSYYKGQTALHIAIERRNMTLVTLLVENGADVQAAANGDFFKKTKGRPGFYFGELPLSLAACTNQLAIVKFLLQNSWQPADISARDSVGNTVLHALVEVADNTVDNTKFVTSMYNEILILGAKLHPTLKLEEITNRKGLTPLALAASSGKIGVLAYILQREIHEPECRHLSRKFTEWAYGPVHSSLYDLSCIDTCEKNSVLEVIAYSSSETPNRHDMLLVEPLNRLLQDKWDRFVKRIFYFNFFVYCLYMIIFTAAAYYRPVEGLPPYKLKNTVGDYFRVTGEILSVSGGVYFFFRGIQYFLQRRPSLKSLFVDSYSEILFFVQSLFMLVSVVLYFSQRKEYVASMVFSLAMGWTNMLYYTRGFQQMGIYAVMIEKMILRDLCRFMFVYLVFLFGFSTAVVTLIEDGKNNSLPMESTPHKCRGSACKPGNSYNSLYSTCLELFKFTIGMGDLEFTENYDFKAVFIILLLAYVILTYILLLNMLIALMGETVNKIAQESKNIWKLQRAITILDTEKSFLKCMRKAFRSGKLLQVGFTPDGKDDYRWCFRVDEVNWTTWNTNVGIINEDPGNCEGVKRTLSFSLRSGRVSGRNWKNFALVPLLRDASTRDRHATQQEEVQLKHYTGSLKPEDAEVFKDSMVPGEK

CN1c2ccccc2C(=O)N2CCc3c([nH]c4ccccc34)C21 (stereo not given) was tested, and the Activity [1] was “Active”, the Activity [2] was “Active” and the Activity [3] was 0 mV. The Activity [4] was -143 pA/pF, the Activity [5] was “Active” and the Activity [6] was -492 pA/pF. It also gave an Activity [7] of -416 pA/pF, an Activity [8] of -390 pA/pF and an Activity [9] of -236 pA/pF. The Activity [10] was -94.8 pA/pF, the Activity [11] was -6.4 pA/pF and the Activity [12] was -528 pA/pF. It also gave an Activity [13] of -422 pA/pF, an Activity [14] of -328 pA/pF and an Activity [15] of -208 pA/pF. It also gave an Activity [16] of -81.6 pA/pF, an Activity [17] of -35.9 pA/pF and an Activity [18] of -448 pA/pF. It also gave an Activity [19] of -370 pA/pF and an Activity [20] of -296 pA/pF.

Reference: ChEMBL document CHEMBL3856186, “Partial Activation and Inhibition of TRPV1 Channels by Evodiamine and Rutaecarpine, Two Major Components of the Fruits of Evodia rutaecarpa” (J Nat Prod, 2016)
